Compound activity as filed in PubChem.
CRFR2-BP antag: antagonists of CRF-BP/CRF-R2 complex, primary screen, cell-based, HEK293, calcium dye fluorescence, uHTS | inhibition, % at 11.8 µM | 0.59% of 350,000 active | AID 588475, 2011 | CRF-induced calcium fluorescence;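 active = inhibition of the ligand-induced calcium signal above about 50% at the single tested concentration, limit read from the data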
Tn7 DDE FP: inhibitors of Tn7 peptide binding to fibrin DD(E), primary screen, biochemical, fluorescence polarization, human fibrin, Tn7 probe; inhibition, % at 8.3 µM; AID 720508, 2013; FP displacement of FITC-Tn7 peptide from fibrin DD(E); 0% = median of compound wells per plate; 0.13% of 370,000 active;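 active = inhibition above the mean of compounds falling within the control limits plus 3 SD of them, cut at about 14% in these data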;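 note: 0% = plate median of compound wells and 100% = 10 µM Aha-Tn7 peptide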
Target sequence (P02675 whole entry, looked up): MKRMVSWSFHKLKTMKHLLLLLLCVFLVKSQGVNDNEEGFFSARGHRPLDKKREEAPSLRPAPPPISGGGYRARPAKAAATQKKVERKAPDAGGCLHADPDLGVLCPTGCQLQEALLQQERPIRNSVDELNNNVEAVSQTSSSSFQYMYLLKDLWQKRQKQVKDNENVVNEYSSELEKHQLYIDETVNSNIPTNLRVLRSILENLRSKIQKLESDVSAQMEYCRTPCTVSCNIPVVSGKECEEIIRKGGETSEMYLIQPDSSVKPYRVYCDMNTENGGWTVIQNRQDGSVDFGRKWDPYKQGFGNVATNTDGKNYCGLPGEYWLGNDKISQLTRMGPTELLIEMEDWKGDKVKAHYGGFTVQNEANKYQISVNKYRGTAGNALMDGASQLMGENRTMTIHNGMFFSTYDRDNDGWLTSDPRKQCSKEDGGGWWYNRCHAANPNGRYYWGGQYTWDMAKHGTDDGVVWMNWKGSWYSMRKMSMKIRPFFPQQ
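Test system – human fibrin DD(E) · Times – 10 min preincubation, 3 h with tracer, room temperature · Detection – fluorescence polarization of the labelled Tn7 tracer · Measure – percent inhibition normalized to high-control wells · Benchmarks – high control wells with 10 µM unlabelled Aha-Tn7 peptide (full inhibition) · Repeats – singlicate testing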
Tn6 DDE FP: inhibitors of Tn6 peptide binding to fibrin DD(E), primary screen, biochemical, fluorescence polarization, human fibrin, Tn6 probe. Fibrinogen beta chain (Homo sapiens), P02675. Fibrin DD(E) TRITC-Tn6 fluorescence polarization displacement. inhibition, % at 8.3 µM. 0.21% of 370,000 active. AID 720509, 2013;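 active = inhibition above a per-campaign cutoff: mean of compounds within control limits plus 3 SD, cut at about 15% in these data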;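 note: 0% = median of all compound wells on the plate and 100% = blocking peptide control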
CRFBP-R2 agonist: agonists of CRF-BP/CRF-R2 complex, primary screen, cell-based, HEK293, calcium dye fluorescence, uHTS; CRF-binding protein / CRF receptor 2 complex (human); calcium dye fluorescence (FLIPR); percent of saturating CRF peptide response; activation, % at 13.2 µM; 0.46% of 350,000 active;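 active = activation of at least 50%, plus an integration ratio under a set limit after plate pattern correction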;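 note: plate controls were neutral control wells without compound for no effect and CRF at EC100 for full effect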
An asterisk follows results filed as active. In the library only some 1.3% were active in any assay of this set; here they are far more common.

Screening CN(C)c1ccc(/C=C/c2nc3ccccc3s2)cc1 returned CRFR2-BP antag -84, Tn7 DDE FP -2, Tn6 DDE FP 1 and CRFBP-R2 agonist 65*.
For O=C(O)c1ccc2c3c(cccc13)C(=O)N(c1ccccc1)C2=O the results were CRFR2-BP antag -5, Tn7 DDE FP 1, Tn6 DDE FP -3 and CRFBP-R2 agonist 4.
Cc1c(NC(=O)C2CCCN(S(=O)(=O)c3ccc(C(C)(C)C)cc3)C2)c(=O)n(-c2ccccc2)n1C (stereo not given) was read as Tn7 DDE FP -6 and Tn6 DDE FP 6.
`O=S(=O)(NCc1cn(Cc2ccccc2)nn1)c1ccccc1Br` gave Tn7 DDE FP -3 and Tn6 DDE FP -2.
For COc1ccccc1CNC(=O)C/C(C)=N/NC(=O)Cc1ccc(Cl)cc1 the results were CRFR2-BP antag -1, Tn7 DDE FP -3, Tn6 DDE FP -6 and CRFBP-R2 agonist -1.
CCOC(=O)[C@@]12CN(C(=O)OC(C)(C)C)CC=C1N(Cc1ccc(OC)cc1)C(=O)[C@H]2CC(=O)N1CCN(C(=O)C2CC2)CC1 was read as Tn7 DDE FP 9 and Tn6 DDE FP 4.
`Cc1ccc(C(=O)CC(=O)c2cc(Cl)ccc2O)cc1` gave CRFR2-BP antag -82, Tn7 DDE FP -9, Tn6 DDE FP -1 and CRFBP-R2 agonist 68*.
`O=C(NCC(c1ccco1)N1CCCC1)c1cc2cc(Cl)ccc2o1` (stereo not given) gave CRFR2-BP antag -27, Tn7 DDE FP -2, Tn6 DDE FP 6 and CRFBP-R2 agonist 57*.
`COc1cc(NC(=O)C2CCCN(S(=O)(=O)c3cc(OC)ccc3OC)C2)cc(OC)c1` (stereo not given) gave Tn7 DDE FP 2 and Tn6 DDE FP -1.
`O=C(CN1C(=O)NC2(CCCC2)C1=O)c1ccc(Cl)s1` gave CRFR2-BP antag 54*, Tn7 DDE FP -1, Tn6 DDE FP 3 and CRFBP-R2 agonist -2.
CCCN1CCN(C2CCCCC2NS(=O)(=O)c2ccc(Cl)cc2)CC1 (stereo not given) was read as CRFR2-BP antag 51* and CRFBP-R2 agonist 7.
Screening Cc1cc(NC(=O)CN2C(=O)NC(C)(c3ccc(OC(F)F)cc3)C2=O)no1 (stereo not given) returned CRFR2-BP antag -67, Tn7 DDE FP -5, Tn6 DDE FP 0 and CRFBP-R2 agonist 78*.
C=C(C)Cn1c(SCC(=O)N/N=C(\C)c2ccc(Br)cc2)nnc1-c1ccc(Br)cc1 was read as Tn7 DDE FP -5 and Tn6 DDE FP -6.
COC(=O)[C@]12C[C@H](CC(=O)N3CCN(C(=O)c4ccco4)CC3)C(=O)N(CCc3ccc(OC)c(OC)c3)C1=C[C@H](COCc1ccccc1)O[C@@H]2C was read as Tn7 DDE FP -5 and Tn6 DDE FP -6.
Screening CCOC(=O)c1cc(C)sc1NC(=O)CCC(=O)O returned CRFR2-BP antag 59*, Tn7 DDE FP 1, Tn6 DDE FP -4 and CRFBP-R2 agonist 5.
Screening COc1ccc2nc(/N=C/c3c(C)[nH]n(-c4ccc(C)cc4C)c3=O)sc2c1 returned CRFR2-BP antag 15, Tn7 DDE FP -5, Tn6 DDE FP 9 and CRFBP-R2 agonist 65*.
For Cc1cc(N2CCNC[C@@H]2C)ccc1N1CCN(Cc2ccccc2)[C@@H](C)C1 the results were Tn7 DDE FP 0 and Tn6 DDE FP -6.
Screening Cc1ccc(NC2=CC(=O)C(=O)c3ccccc32)cc1 returned CRFR2-BP antag 4, Tn7 DDE FP -4, Tn6 DDE FP -12 and CRFBP-R2 agonist -2.
`CCOc1cc(CCNC(=O)c2cc3ccsc3n2C)ccc1OC` gave Tn7 DDE FP -4 and Tn6 DDE FP -5.
For O=C1NCCCCC1NS(=O)(=O)c1cccc2ccccc12 (stereo not given) the results were CRFR2-BP antag 69*, Tn7 DDE FP 2, Tn6 DDE FP 1 and CRFBP-R2 agonist -2.
O=C(NCc1ccccc1)OC1CCC12CCC(c1ccccc1)CC2 (stereo not given) was read as Tn7 DDE FP -8 and Tn6 DDE FP 1.
Screening Cc1ccc(C=NNC(=O)CSc2nc3sc4c(c3c(=O)n2-c2ccccc2)CCCC4)s1 returned Tn7 DDE FP 1 and Tn6 DDE FP 2.
For COC(=O)c1cc(-c2cc3ccccc3o2)c(=O)n2c1CCC2 the results were Tn7 DDE FP 5 and Tn6 DDE FP -4.
For N#C/C(=C\c1coc2ccccc2c1=O)C(N)=S the results were CRFR2-BP antag -4, Tn7 DDE FP -5, Tn6 DDE FP 3 and CRFBP-R2 agonist 1.
Screening CCOC(=O)C1CCCN(S(=O)(=O)c2ccccc2)C1 (stereo not given) returned CRFR2-BP antag 78*, Tn7 DDE FP -4, Tn6 DDE FP -2 and CRFBP-R2 agonist -1.
Screening CCN(CC)c1ccc2cc(C(C)=O)c(=O)oc2c1 returned CRFR2-BP antag -169, Tn7 DDE FP -23, Tn6 DDE FP -1 and CRFBP-R2 agonist 361*.
For Cc1ccc(-c2ccc(SCC(=O)NCC3CCCO3)nn2)cc1 (stereo not given) the results were CRFR2-BP antag 83*, Tn7 DDE FP 0, Tn6 DDE FP 5 and CRFBP-R2 agonist 0.
`CCCCOCCCNC(=O)C[C@H]1C[C@@]2(C(=O)OC)C(=C[C@H](C(C)(C)C)O[C@@H]2C)N(Cc2cccc3ccccc23)C1=O` gave Tn7 DDE FP 11 and Tn6 DDE FP -9.
COc1cc(/C=N/n2c(-c3cc(-c4ccccc4)n[nH]3)n[nH]c2=S)ccc1OCc1ccccc1 was read as Tn7 DDE FP 1 and Tn6 DDE FP 0.
For CCOC(=O)N1CCN(Cc2nc3c(c(=O)n(C)c(=O)n3C)n2CCC(C)C)CC1 the results were CRFR2-BP antag 129*, Tn7 DDE FP 1, Tn6 DDE FP -3 and CRFBP-R2 agonist -5.
Cc1cccc(OCCCC(=O)NC(C)C)c1 was read as CRFR2-BP antag 82*, Tn7 DDE FP -7, Tn6 DDE FP 3 and CRFBP-R2 agonist 0.
`CCOC(=O)[C@@]12CN(C(=O)OC(C)(C)C)CC=C1N(Cc1ccc(OC)cc1)C(=O)[C@H]2CC(=O)N1CCC(c2ccccc2)CC1` gave Tn7 DDE FP 4 and Tn6 DDE FP -2.
For Cc1ccc(CN(C(=O)c2ccccc2C)C2CCS(=O)(=O)C2)o1 (stereo not given) the results were CRFR2-BP antag -4, Tn7 DDE FP 2, Tn6 DDE FP -13 and CRFBP-R2 agonist 0.
`COc1cc(NC(=O)CN(C)Cc2ccc(OC(F)F)cc2)c(C)cc1[N+](=O)[O-]` gave CRFR2-BP antag 9, Tn7 DDE FP 4, Tn6 DDE FP 9 and CRFBP-R2 agonist -1.
For N#C/C(=C(/O)COC(=O)c1ccccc1O)c1nc2ccccc2s1 the results were CRFR2-BP antag 45, Tn7 DDE FP -4, Tn6 DDE FP 4 and CRFBP-R2 agonist 79*.
Screening N#C/C(=C/c1ccc(N2CCOCC2)o1)C(=O)NC1CCCCC1 returned CRFR2-BP antag -37, Tn7 DDE FP -16, Tn6 DDE FP -10 and CRFBP-R2 agonist 50*.
Cc1cccc(N2CCN(S(=O)(=O)c3ccc(Cl)nc3)CC2C)c1 (stereo not given) was read as CRFR2-BP antag 76*, Tn7 DDE FP 1, Tn6 DDE FP 0 and CRFBP-R2 agonist 0.
